This passage reports Activity and IC50 results from ChEMBL document CHEMBL1155470, “Colloid formation by drugs in simulated intestinal fluid” (J Med Chem, 2010).

SMILES strings stand for the structures.

The nature of series [1]: Colloidal aggregation in fed state simulated intestinal fluid assessed as colloid radius at 120 uM by dynamic light scattering assay in presence of 1% DMSO. The format is physicochemical. To be noted: simulated gi fluid. The essentials: (§1)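 Concentrated DMSO stocks diluted into filtered FeSSIF: blank FeSSIF plus 15 mM sodium taurocholate and 3.75 mM lecithin, dissolved at 37 °C. Final DMSO 1% unless otherwise noted. Particle size by dynamic light scattering at 826.6 nm, detector at 90°, 100% laser power. Values are averages of three or more independent measurements at room temperature.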

Series [2] addresses T1, Cruzipain (Trypanosoma cruzi, UniProt P25779). The series is described as follows: Inhibition of Trypanosoma cruzi cruzaine preincubated for 5 mins before substrate addition by fluorescence assay in absence of Triton X-100.
Series [3] addresses T1, Cruzipain. The series is described as follows: Inhibition of Trypanosoma cruzi cruzaine preincubated for 5 mins before substrate addition by fluorescence assay in presence of 0.01% Triton X-100.
The nature of series [4]: Colloidal aggregation in fed state simulated intestinal fluid by dynamic light scattering assay in presence of 0.6% DMSO. It counts as physicochemical. The settings on record: simulated gi fluid. Summed up:
as §1

The nature of series [5]: Colloidal aggregation in fed state simulated intestinal fluid assessed as colloid radius at 50 uM by dynamic light scattering assay in presence of 1% DMSO. The settings on record: simulated gi fluid. It counts as physicochemical. The essentials: as §1
Series [6] in a line: Colloidal aggregation in fed state simulated intestinal fluid at 550 uM by dynamic light scattering-based beads autocorrelation assay in presence of 2.75% DMSO. It counts as physicochemical. To be noted: simulated gi fluid. The essentials: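 FeSSIF samples examined by DLS (826.6 nm laser, 90° detector, room temperature), comparing autocorrelation curves with blank FeSSIF. The micelle background was checked with 200 nm calibration beads diluted in FeSSIF. Drug samples were made by diluting DMSO stocks into filtered FeSSIF (15 mM taurocholate, 3.75 mM lecithin).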

A short description of series [7]: Colloidal aggregation in fed state simulated intestinal fluid by dynamic light scattering assay in presence of 0.25% DMSO. The format is physicochemical. To be noted: simulated gi fluid. Summed up:
as §1

A short description of series [8]: Colloidal aggregation in fed state simulated intestinal fluid by dynamic light scattering assay in presence of 2.75% DMSO. The format is physicochemical. To be noted: simulated gi fluid. Summed up: as §1
The nature of series [9]: Colloidal aggregation in fed state simulated intestinal fluid assessed as colloid radius at 550 uM by dynamic light scattering assay in presence of 2.75% DMSO. The settings on record: simulated gi fluid.

T1 sequence (P25779 whole entry): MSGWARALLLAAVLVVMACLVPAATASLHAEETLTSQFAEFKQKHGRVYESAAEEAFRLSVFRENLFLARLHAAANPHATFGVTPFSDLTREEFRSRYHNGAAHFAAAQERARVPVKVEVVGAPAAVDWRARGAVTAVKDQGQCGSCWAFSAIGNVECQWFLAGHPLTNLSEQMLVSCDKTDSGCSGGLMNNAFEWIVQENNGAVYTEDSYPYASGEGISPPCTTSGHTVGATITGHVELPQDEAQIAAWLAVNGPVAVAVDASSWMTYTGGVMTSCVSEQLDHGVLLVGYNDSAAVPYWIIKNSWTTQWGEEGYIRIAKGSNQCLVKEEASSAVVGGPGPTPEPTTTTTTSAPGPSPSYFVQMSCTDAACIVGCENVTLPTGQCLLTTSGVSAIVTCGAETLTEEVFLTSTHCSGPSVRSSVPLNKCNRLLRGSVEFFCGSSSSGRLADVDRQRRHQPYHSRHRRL

On to `Cc1ccc(-c2cc(C(F)(F)F)nn2-c2ccc(S(N)(=O)=O)cc2)cc1` [CELECOXIB], for which the values for the Activity in series [1] and in series [4] were 161.8 nm and 120 µM, respectively. Also, the 50% inhibitory concentration (IC50) in series [2] was 126 µM; in series [3], more than 400 µM.

Take `CCOc1nc2cccc(C(=O)OC(C)OC(=O)OC3CCCCC3)c2n1Cc1ccc(-c2ccccc2-c2nnn[nH]2)cc1` (stereo unspecified) [CANDESARTAN CILEXETIL]: the Activity in series [5] was 38.8 nm; in series [6], “Active”; in [7] it was 50 µM; in [8], 550 µM; in series [9] it was 50.1 nm. The results for the concentration for half-maximal inhibition (IC50) in series [2] and in [3] were 42 µM and 168 µM, respectively.

As a reminder, the IC50 is the midpoint of a concentration-inhibition curve.
